Numbering of substitutions follows the chain as printed. Calls of active or inactive are those of the source.
Key:
Leishmania donovani [1] = assay: Inhibition of recombinant drug-resistant Leishmania donovani LdDR50 topoisomerase 1b large subunit K430N mutant and small subunit N184S mutant-mediated relaxation of supercoiled pBluescript SK(+) DNA at up to 50 uM after 30 mins using ethidium bromide staining
Procedure, shortened: (§1)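 Reconstituted recombinant enzyme (30 fmol) with 90 fmol supercoiled pBluescript SK(+) DNA (3:1 DNA:enzyme), 30 min at 37°C with DIM (1–50 μM for fully mutant enzyme; 10 μM for single-site mutants); 4% DMSO vehicle control. Products on 1% agarose, ethidium bromide (0.5 μg/ml) stained; supercoiled monomer band quantified.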

Leishmania donovani [2] = assay: Inhibition of recombinant drug-resistant Leishmania donovani LdDR50 topoisomerase 1b-mediated relaxation of supercoiled pBluescript SK(+) DNA at up to 50 uM after 30 mins using ethidium bromide staining; procedure, shortened: as §1
[3] = tested on: T1, DNA topoisomerase type IB small subunit (Leishmania donovani (strain BPK282A1)), E9B7X3 [N184S]; assay: Effect on recombinant drug-resistant Leishmania donovani LdDR50 topoisomerase 1b small subunit N184S mutant-mediated cleavage of 25-mer duplex oligonucleotide at 20 uM after 30 mins by PAGE analysis
T1 sequence (whole entry): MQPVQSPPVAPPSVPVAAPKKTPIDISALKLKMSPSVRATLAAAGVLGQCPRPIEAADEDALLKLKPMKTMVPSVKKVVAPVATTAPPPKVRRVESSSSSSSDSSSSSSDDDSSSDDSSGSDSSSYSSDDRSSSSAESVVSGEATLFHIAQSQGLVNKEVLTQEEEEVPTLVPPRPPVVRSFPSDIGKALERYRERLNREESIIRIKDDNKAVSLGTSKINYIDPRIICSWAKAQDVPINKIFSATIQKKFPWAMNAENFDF
Procedure, shortened: (§2)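 5′-32P-labelled 25-mer duplex (10 nM) incubated with reconstituted mutant enzyme (0.2 μM, 20-fold molar excess) and DIM 5–20 μM for 30 min (Methods 37°C; legend 23°C). Stopped with SDS, trypsin-treated, resolved on 12% denaturing polyacrylamide-urea gel; cleaved 12-mer detected by autoradiography.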

[4] = target: DNA topoisomerase type IB small subunit (Leishmania donovani (strain BPK282A1), UniProt E9B7X3, N184S); assay: Binding affinity to recombinant drug-resistant Leishmania donovani LdDR50 topoisomerase 1b small subunit N184S mutant after 24 hrs by equilibrium dialysis method
Procedure, shortened: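 Recombinant His-tagged subunits expressed in E. coli BL21(DE3) pLysS, purified on Ni-NTA then phosphocellulose, reconstituted 1:1. Enzyme 200 μM with DIM 1–20 μM in 20 mM Tris-HCl pH 7.5, 50 mM NaCl, 10 mM MgCl2 for 30 min at 37°C, then dialysed (12–14 kDa cutoff) 24 h at 25°C. Free DIM measured by absorbance (ε 6.6 × 10^4 M−1); KD from saturation plot.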

[5] = tested on: T2, Leishmania donovani [F270L,K430N]; assay: Inhibition of recombinant drug-resistant Leishmania donovani LdDR50 topoisomerase 1b wild type small subunit and large subunit F270L, K430N mutant-mediated relaxation of supercoiled pBluescript SK(+) DNA at up to 50 uM after 30 mins using ethidium bromide staining; procedure, shortened: as §1
T2 sequence (whole entry): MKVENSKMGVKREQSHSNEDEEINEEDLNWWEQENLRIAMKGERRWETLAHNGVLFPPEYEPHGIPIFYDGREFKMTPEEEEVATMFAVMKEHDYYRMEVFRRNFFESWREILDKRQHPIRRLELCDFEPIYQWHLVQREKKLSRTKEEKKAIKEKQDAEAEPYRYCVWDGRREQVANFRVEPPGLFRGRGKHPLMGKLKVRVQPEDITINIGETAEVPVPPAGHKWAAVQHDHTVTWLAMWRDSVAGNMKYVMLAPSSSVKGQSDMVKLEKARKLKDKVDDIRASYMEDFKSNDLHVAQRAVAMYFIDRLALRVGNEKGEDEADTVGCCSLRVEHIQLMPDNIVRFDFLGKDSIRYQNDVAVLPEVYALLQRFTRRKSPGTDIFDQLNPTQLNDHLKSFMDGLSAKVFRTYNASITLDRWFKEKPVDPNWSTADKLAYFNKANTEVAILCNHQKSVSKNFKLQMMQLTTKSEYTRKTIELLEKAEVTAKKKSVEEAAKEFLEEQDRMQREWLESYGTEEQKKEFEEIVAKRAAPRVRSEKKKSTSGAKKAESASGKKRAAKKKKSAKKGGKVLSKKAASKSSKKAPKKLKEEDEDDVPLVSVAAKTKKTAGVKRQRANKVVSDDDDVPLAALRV

[6] = tested on: T3, Leishmania donovani [N184S]; assay: Inhibition of recombinant drug-resistant Leishmania donovani LdDR50 topoisomerase 1b wild type large subunit and small subunit N184S mutant-mediated relaxation of supercoiled pBluescript SK(+) DNA at up to 50 uM after 30 mins using ethidium bromide staining; procedure, shortened: as §1
T3 sequence (whole entry): T1 sequence (whole entry)

[7] = Binding affinity to Leishmania donovani small subunit of topoisomerase 1b
[8] = tested on: T1, DNA topoisomerase type IB small subunit (Leishmania donovani (strain BPK282A1)), E9B7X3 [N184S]; assay: Effect on recombinant drug-resistant Leishmania donovani LdDR50 topoisomerase 1b small subunit N184S mutant-mediated cleavage of 25-mer duplex oligonucleotide at 5 uM after 30 mins by PAGE analysis; procedure, shortened: as §2
[9] = tested on: T4, DNA topoisomerase I (Leishmania donovani (strain BPK282A1)), E9BRC0 [F270L]; assay: Inhibition of recombinant drug-resistant Leishmania donovani LdDR50 topoisomerase 1b large subunit F270L mutant-mediated religation of 14-mer/25-mer suicide DNA substrate at 20 uM […] by PAGE analysis
T4 sequence (whole entry): T2 sequence (whole entry) with N430K

c1ccc2c(Cc3c[nH]c4ccccc34)c[nH]c2c1 [ARUNDINE]
inhibition (Leishmania donovani [1]): Active | inhibition (Leishmania donovani [2]): inactive | Activity [3]: Active | Kd [4]: 380 µM | inhibition [5]: inactive | inhibition [6]: Active | Kd [7]: 0.05 µM | Activity [8]: inactive | inhibition [9]: inactive

From ChEMBL document CHEMBL1687733, “Topoisomerase I gene mutations at F270 in the large subunit and N184 in the small subunit contribute to the resistance mechanism of the unicellular parasite Leishmania donovani towards 3,3'-diindolylmethane” (Antimicrob Agents Chemother, 2009)
